Test results published in ChEMBL document CHEMBL1125096, “Synthesis and antitumor activity of 9-[(carbamoyloxy)alkyl]anthracyclines: a novel class of anthracycline derivatives” (1990).

Key:
Format in all cases: functional, Mus musculus
L1210 (1565) [1] = assay: Antitumor activity against L-1210 leukemia cell line in BDF1 mice after injecting 2 mg/kg intraperitoneal dose
In short: (§1)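 Female BDF1 mice, five per dose group, inoculated ip with 10^5 viable L-1210 ascites cells. Dosing started the same day: ip, daily, five times a week for 4 weeks or until death. Vehicle was aqueous solution, or propylene glycol suspension if insoluble. Efficacy is expressed as T/C, the ratio of mean survival time of treated to untreated control mice. Survivors at 4 weeks counted as long-term.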

L1210 (1565) [2] = assay: Antitumor activity against L-1210 leukemia cell line in BDF1 mice after injecting 1 mg/kg intraperitoneal dose; in short: as §1
L1210 (1565) [3] = assay: Antitumor activity against L-1210 leukemia cell line in BDF1 mice after injecting 4 mg/kg intraperitoneal dose; in short: as §1
L1210 (1565) [4] = assay: Antitumor activity against L-1210 leukemia cell line in BDF1 mice after injecting 0.25 mg/kg intraperitoneal dose; in short: as §1
L1210 (1565) [5] = assay: Antitumor activity against L-1210 leukemia cell line in BDF1 mice after injecting 0.125 mg/kg intraperitoneal dose; in short: as §1
L1210 (1565) [6] = assay: Antitumor activity against L-1210 leukemia cell line in BDF1 mice after injecting 0.5 mg/kg intraperitoneal dose; in short: as §1
L1210 (1565) [7] = assay: Antitumor activity against L-1210 leukemia cell line in BDF1 mice after injecting 0.05 mg/kg intraperitoneal dose; in short: as §1
L1210 (1565) [8] = assay: Antitumor activity against L-1210 leukemia cell line in BDF1 mice after injecting 16 mg/kg intraperitoneal dose; in short: as §1

CC1OC(O[C@H]2C[C@](O)(COC(=O)Nc3ccc(Cl)cc3)Cc3c(O)c4c(c(O)c32)C(=O)c2ccccc2C4=O)CC(N)C1O.Cl (some centres undefined)
T/C (L1210 (1565) [1]): 370%

COc1cccc2c1C(=O)c1c(O)c3c(c(O)c1C2=O)C[C@@](O)(C(=O)CO)C[C@@H]3O[C@H]1C[C@H](N)[C@H](O)[C@H](C)O1.Cl [DOXORUBICIN HYDROCHLORIDE]
T/C (L1210 (1565) [1]): 330%

C[C@@H]1O[C@@H](O[C@H]2C[C@](O)(COC(=O)Nc3ccccc3)Cc3c(O)c4c(c(O)c32)C(=O)c2ccccc2C4=O)C[C@@H](N)[C@@H]1O.Cl (stereo in doubt; 8a)
T/C (L1210 (1565) [1]; 2 mg/kg): 380%

COc1ccc(NC(=O)OC[C@]2(O)Cc3c(O)c4c(c(O)c3[C@@H](OC3CC(N)C(O)C(C)O3)C2)C(=O)c2ccccc2C4=O)cc1.Cl (some centres undefined)
T/C (L1210 (1565) [1]): 230%

CC1OC(O[C@H]2C[C@](O)([C@@H](C)OC(=O)Nc3ccccc3)Cc3c(O)c4c(c(O)c32)C(=O)c2ccccc2C4=O)CC(N)C1O.Cl (some centres undefined)
T/C (L1210 (1565) [2]): 280%

CNC(=O)OC[C@]1(O)Cc2c(O)c3c(c(O)c2[C@@H](OC2CC(N)C(O)C(C)O2)C1)C(=O)c1ccccc1C3=O.Cl (some centres undefined)
T/C (L1210 (1565) [3]): 280%

C[C@@H]1OC(O[C@H]2C[C@](O)([C@@H](C)OC(=O)Nc3ccccc3)Cc3c(O)c4c(c(O)c32)C(=O)c2ccccc2C4=O)C[C@H](N)[C@@H]1O.Cl (some centres undefined)
T/C (L1210 (1565) [4]): 420%

C[C@@H]1OC(O[C@H]2C[C@](O)([C@H](C)OC(=O)Nc3ccccc3)Cc3c(O)c4c(c(O)c32)C(=O)c2ccccc2C4=O)C[C@H](N)[C@H]1O.Cl (some centres undefined)
T/C (L1210 (1565) [5]): 400%

COc1cccc2c1C(=O)c1c(O)c3c(c(O)c1C2=O)C[C@@](O)(C(C)=O)C[C@@H]3O[C@H]1C[C@H](N)[C@H](O)[C@H](C)O1.Cl [DAUNORUBICIN HYDROCHLORIDE]
T/C (L1210 (1565) [6]): 290%

CC1OC(O[C@H]2C[C@](O)(COC(=O)Nc3ccc([N+](=O)[O-])cc3)Cc3c(O)c4c(c(O)c32)C(=O)c2ccccc2C4=O)CC(N)C1O.Cl (some centres undefined)
T/C (L1210 (1565) [3]): 210%

C[C@H]1C[C@H](N)C[C@H](O[C@H]2C[C@](O)(COC(=O)Nc3ccccc3)Cc3c(O)c4c(c(O)c32)C(=O)c2ccccc2C4=O)O1.Cl
T/C (L1210 (1565) [1]): 500%

CC(=O)[C@]1(O)Cc2c(O)c3c(c(O)c2[C@@H](O[C@H]2C[C@@H](N)[C@H](O)[C@H](C)O2)C1)C(=O)c1ccccc1C3=O.Cl
T/C (L1210 (1565) [7]): 230%

CC1OC(O[C@H]2C[C@](O)(COC(=O)Nc3ccccc3)Cc3c(O)c4c(c(O)c32)C(=O)c2ccccc2C4=O)CC(N)C1OCc1ccccc1.Cl (some centres undefined)
T/C (L1210 (1565) [8]): 470%

CO[C@H]1[C@H](N)C[C@H](O[C@H]2C[C@](O)(COC(=O)Nc3ccccc3)Cc3c(O)c4c(c(O)c32)C(=O)c2ccccc2C4=O)O[C@H]1C.Cl (stereo in doubt; 19)
T/C (L1210 (1565) [1]; 2 mg/kg): 230%
